The source of these data is PMC2933508 (Cancer research, 2010).

Where a SMILES comes first, the peptide text is derived from it. [ ]: non-standard residue; d: D form. The star is where a group is joined. NH(Colchicin-10-yl) = COc1cc2c(c(OC)c1OC)-c1ccc(N*)c(=O)cc1[C@@H](NC(C)=O)CC2; FITC = O=C1OC2(c3ccc(O)cc3Oc3cc(O)ccc32)c2ccc(NC(=S)*)cc21; hPhe = N[C@@H](CCc1ccccc1)C(=O)O; Cit = NC(=O)NCCC[C@H](N)C(=O)O; βAla = NCCC(=O)O

Series [1] has as its system HT1080 tumors. As to the kind of experiment: Antitumor activity, HT1080 xenograft, single agent. The format is in vivo, mouse. The essentials:
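Female Balb/c nude mice (6–8 wk) carried s.c. HT1080 xenograft fragments (2–3 mm³) and were randomized at ~32 mm³. They got a single i.p. dose of test conjugate (37.5, 50, 62.5 or 75 mg kg⁻¹) or molar-equivalent free metabolite (7.5–15 mg kg⁻¹). Caliper volume ((a²×b)/2, normalized to day 0) and body weight were recorded daily for up to 64 days. Growth delay was the time to tumor-volume doubling relative to control. Mann-Whitney U test.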

Series [2] can be described thus: Pharmacokinetics and tissue distribution in HT1080 tumor-bearing mice. The format is in vivo, mouse. The settings on record: ICT2552 10.2 mg kg−1 i.p., 4 h post-administration. In outline:
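Mice bearing HT1080 tumours received i.p. test conjugate (150 mg kg⁻¹), free metabolite (10.2 mg kg⁻¹) or vehicle (10% DMSO/Arachis oil). Tumour, blood, liver, kidney, lung, heart and spleen were collected at set times. Plasma (5000 g, 10 min) was diluted 1:5 into methanol; tissues were snap-frozen and homogenized in ice-cold methanol. Supernatants went to LC-MS against agent-free plasma/tissue calibrators; 3 mice per time point.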

For series [3], the system named is HT1080 cells (MT1-MMP positive). As to the kind of experiment: MTT chemosensitivity assay, HT1080 cells. The format is cell-based, human. The note with it: in vitro, MTT IC50 ratio. In outline: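 HT1080 and MCF7 cells were grown in RPMI 1640 with 10% FBS, 1 mmol/L pyruvate and 2 mmol/L glutamine, at low passage. MTT assay: exposure to test conjugate (2.4 nmol/L–5 μmol/L), free metabolite (0.1 nmol/L–5 μmol/L) or DMSO for 24 or 96 h. Survival was read 96 h post-treatment and IC50 taken from survival curves; mean ± SD of 3 independent experiments.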

The subject of series [4] is MCF7. As to the kind of experiment: Intracellular fluorescence following treatment. The format is cell-based, human. The note with it: in vitro.
Series [5] can be described thus: ICT2588 metabolism ex vivo in MCF7 xenograft homogenate. The note with it: human, other tissue homogenate, pH 7.6. The format is in vitro ADME. The essentials: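 Supernatants were run at 100 mg tissue per ml with test compound at 20 μmol/L final. Aliquots taken over 120 min were acetonitrile-precipitated and analysed by LC-MS: reverse-phase, 22.5–50% acetonitrile/0.05% TFA gradient over 30 min, parent quantified at 360 nm. Three independent experiments.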

Series [6] deals with HT1080 tumors. As to the kind of experiment: Vascular shutdown and tumor necrosis in HT1080 tumors. The format is in vivo, mouse. The note with it: 24 h after i.p. ICT2588 150 mg kg−1, HT1080 tumor-bearing mice, mean of 3 mice. The essentials: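 Mice bearing HT1080 tumours got i.p. test conjugate (150 mg kg⁻¹), free metabolite (10.2 mg kg⁻¹) or vehicle (10% DMSO/Arachis oil). Functional tumour vasculature and hemorrhagic necrosis were assessed 24 h later; mean of 3 mice ± standard error.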

`COc1cc2c(c(OC)c1OC)-c1ccc(N)c(=O)cc1[C@@H](NC(C)=O)CC2` [ICT2552, azademethylcolchicine] had a tumor growth delay in series [1] (ICT2552 15 mg kg−1 single i.p. dose (equimolar to ICT2588 75 mg kg−1)) of 1.9 days. For the same compound, in series [1] (ICT2552 7.5, 10, 12.5 and 15 mg kg−1 i.p.), the “antitumor response compared with ICT2588 at equimolar doses” value is given as “significantly lower antitumor response”. Also, in series [2], the “concentration of ICT2552 in plasma” value is “below the level of detection” and the “concentration of ICT2552 in tumor versus liver tissue” value is reported as “not significantly different”. In addition, the “chemosensitivity of HT1080 cells relative to MCF7 cells” value in series [3] is “equally cytotoxic to HT1080 and MCF7 cells”.
`COc1cc2c(c(OC)c1OC)-c1ccc(NC(=O)[C@H](Cc3ccc(O)cc3)NC(=O)[C@H](CC(C)C)NC(=O)[C@H](Cc3ccc(O)cc3)NC(=O)[C@H](CCc3ccccc3)NC(=O)CNC(=O)[C@H](CCCNC(N)=O)NC(=O)[C@H](CO)NC(=O)[C@H](CCCNC(=N)N)NC(=O)CCNC(=S)Nc3ccc4c(c3)C(=O)OC43c4ccc(O)cc4Oc4cc(O)ccc43)c(=O)cc1[C@@H](NC(C)=O)CC2` [ICT2588] ({FITC-βAla}-RS[Cit]G[hPhe]YLY-{NH(Colchicin-10-yl)}; N-terminus and C-terminus assumed) showed a tumor growth delay in series [1] (ICT2588 75 mg kg−1 single i.p. dose, p<0.01) of 4.4 days. The “loss in mouse bodyweight (maximum)” value in series [1] (all doses of ICT2588 used (37.5-75 mg kg−1 i.p.), data not shown) was no more than 6%. For the same compound, in series [4], the “cell entry / intracellular fluorescence following treatment” value is reported as “lack of observable intracellular fluorescence”. This compound yielded a half-life in series [5] of 33.1 min. Moreover, in series [6], the “increase in hemorrhagic necrosis” value was found to be 3 fold. In series [3], the “chemosensitivity of HT1080 cells relative to MCF7 cells” value is “at least 10 fold”.
